How the values were obtained:
Mus musculus [1] = experiment: (§1) Number of Plasmodium berghei infected mice died on day 7 at 40 mg/kg; assay type: functional
Procedure, shortened: (§2)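 Male mice infected with drug-sensitive P. berghei KBG 173; single subcutaneous dose given 3 days postinfection, five mice per dose; survival followed, with cure (C) meaning survival to 60 days postinfection and deaths 0–2 days after treatment scored as toxicity (T).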

Mus musculus [2] = experiment: Number of Plasmodium berghei infected mice died on day 13 at 40 mg/kg; assay type: functional; procedure, shortened: as §2
Plasmodium falciparum [3] = experiment: Antimalarial activity against Plasmodium falciparum D6 in vitro.; assay type: functional, organism-based
Plasmodium falciparum [4] = experiment: In vitro inhibition of hematin polymerization in Plasmodium falciparum; assay type: functional
Mus musculus [5] = experiment: (§3) Number of Plasmodium berghei infected mice died on day 8 at 160 mg/kg; assay type: functional; procedure, shortened: as §2
Mus musculus [6] = experiment: Number of Plasmodium berghei infected mice died on day 9 at 40 mg/kg; assay type: functional
Mus musculus [7] = experiment: Number of Plasmodium berghei infected mice cured after administration of 640 mg/kg; assay type: functional
Mus musculus [8] = experiment: Number of Plasmodium berghei infected mice cured after administration of 160 mg/kg dose; assay type: functional
Plasmodium falciparum [9] = experiment: In vitro antimalarial activity against chloroquine-resistant Plasmodium falciparum W2; assay type: functional, organism-based
Mus musculus [10] = experiment: Number of Plasmodium berghei infected mice died on day 10 at 160 mg/kg; assay type: functional; procedure, shortened: as §2
Plasmodium falciparum [11] = experiment: Inhibition of hematin polymerization in Plasmodium falciparum; assay type: functional
Mus musculus [12] = experiment: Number of Plasmodium berghei infected mice died on day 10 at 40 mg/kg; assay type: functional; procedure, shortened: as §2
Mus musculus [13] = experiment: Number of Plasmodium berghei infected mice died on day 13 at 640 mg/kg; assay type: functional; procedure, shortened: as §2
Mus musculus [14] = experiment: Number of Plasmodium berghei infected mice died on day 8 at 40 mg/kg; assay type: functional; procedure, shortened: as §2
Mus musculus [15] = experiment: Number of Plasmodium berghei infected mice died on day 14 at 640 mg/kg; assay type: functional; procedure, shortened: as §2
Mus musculus [16] = experiment: Number of Plasmodium berghei infected mice died on day 24 at 640 mg/kg; assay type: functional; procedure, shortened: as §2
Mus musculus [17] = experiment: Number of Plasmodium berghei infected mice died on day 18 at 160 mg/kg; assay type: functional; procedure, shortened: as §2
Mus musculus [18] = experiment: Number of Plasmodium berghei infected mice died on day 29 at 640 mg/kg; assay type: functional; procedure, shortened: as §2
Mus musculus [19] = experiment: Number of Plasmodium berghei infected mice died on day 9 at 160 mg/kg; assay type: functional; procedure, shortened: as §2
Mus musculus [20] = experiment: as §3; assay type: functional; remark: listed apart in the source
Mus musculus [21] = experiment: as §1; assay type: functional; remark: listed apart in the source
Mus musculus [22] = experiment: Number of Plasmodium berghei infected mice died on day 11 at 40 mg/kg; assay type: functional; procedure, shortened: as §2
Mus musculus [23] = experiment: (§4) Number of Plasmodium berghei infected mice died on day 12 at 640 mg/kg; assay type: functional
Mus musculus [24] = experiment: Number of Plasmodium berghei infected mice died on day 13 at 160 mg/kg; assay type: functional; procedure, shortened: as §2
Mus musculus [25] = experiment: Number of Plasmodium berghei infected mice died on day 33 at 640 mg/kg; assay type: functional; procedure, shortened: as §2
Mus musculus [26] = experiment: Number of Plasmodium berghei infected mice died on day 16 at 640 mg/kg; assay type: functional; procedure, shortened: as §2
Mus musculus [27] = experiment: Number of Plasmodium berghei infected mice cured after administration of the dose 640 mg/kg; assay type: functional; procedure, shortened: as §2
Mus musculus [28] = experiment: (§5) Number of Plasmodium berghei infected mice died on day 6 at 40 mg/kg; assay type: functional; procedure, shortened: as §2
Mus musculus [29] = experiment: Number of Plasmodium berghei infected mice died on day 16 at 160 mg/kg; assay type: functional; procedure, shortened: as §2
Mus musculus [30] = experiment: Number of Plasmodium berghei infected mice died on day 7 at 640 mg/kg; assay type: functional; procedure, shortened: as §2
Mus musculus [31] = experiment: Number of Plasmodium berghei infected mice died on day 7 at 160 mg/kg; assay type: functional; procedure, shortened: as §2
Mus musculus [32] = experiment: (§6) Number of Plasmodium berghei infected mice died on day 6 at 160 mg/kg; assay type: functional; procedure, shortened: as §2
Mus musculus [33] = experiment: Number of Plasmodium berghei infected mice died on day 14 at 160 mg/kg; assay type: functional; procedure, shortened: as §2
Mus musculus [34] = experiment: Number of Plasmodium berghei infected mice cured after administration of a compound dose 640 mg/kg; assay type: functional
Mus musculus [35] = experiment: Number of Plasmodium berghei infected mice died on day 19 at 640 mg/kg; assay type: functional; procedure, shortened: as §2
Mus musculus [36] = experiment: Number of Plasmodium berghei infected mice died on day 12 at 160 mg/kg; assay type: functional; procedure, shortened: as §2
Mus musculus [37] = experiment: Number of Plasmodium berghei infected mice died on day 6 at 640 mg/kg; assay type: functional
Mus musculus [38] = experiment: as §5; assay type: functional; remark: listed apart in the source
Mus musculus [39] = experiment: as §6; assay type: functional; remark: listed apart in the source
Mus musculus [40] = experiment: Number of Plasmodium berghei infected mice died on day 12 at 40 mg/kg; assay type: functional; procedure, shortened: as §2
Mus musculus [41] = experiment: Number of Plasmodium berghei infected mice died on day 22 at 640 mg/kg; assay type: functional; procedure, shortened: as §2
Mus musculus [42] = experiment: Number of Plasmodium berghei infected mice died at 640 mg/kg; Curative; assay type: functional; procedure, shortened: as §2
Mus musculus [43] = experiment: Number of Plasmodium berghei infected mice died on day 18 at 640 mg/kg; assay type: functional; procedure, shortened: as §2
Mus musculus [44] = experiment: Number of Plasmodium berghei infected mice died at 160 mg/kg; Curative; assay type: functional; procedure, shortened: as §2
Mus musculus [45] = experiment: Number of Plasmodium berghei infected mice died on day 17 at 160 mg/kg; assay type: functional; procedure, shortened: as §2
Mus musculus [46] = experiment: Number of Plasmodium berghei infected mice died on day 20 at 640 mg/kg; assay type: functional; procedure, shortened: as §2
Mus musculus [47] = experiment: Number of Plasmodium berghei infected mice died on day 11 at 160 mg/kg; assay type: functional
Mus musculus [48] = experiment: as §4; assay type: functional; procedure, shortened: as §2; remark: listed apart in the source
Mus musculus [49] = experiment: Number of Plasmodium berghei infected mice died on day 26 at 160 mg/kg; assay type: functional; procedure, shortened: as §2
Mus musculus [50] = experiment: Number of Plasmodium berghei infected mice died on day 15 at 40 mg/kg; assay type: functional; procedure, shortened: as §2
Mus musculus [51] = experiment: Number of Plasmodium berghei infected mice died at 40 mg/kg; Curative; assay type: functional; procedure, shortened: as §2
Mus musculus [52] = experiment: Number of Plasmodium berghei infected mice died on day 25 at 640 mg/kg; assay type: functional; procedure, shortened: as §2
Mus musculus [53] = experiment: Number of Plasmodium berghei infected mice died on day 20 at 160 mg/kg; assay type: functional; procedure, shortened: as §2
Mus musculus [54] = experiment: Number of Plasmodium berghei infected mice died on day 16 at 40 mg/kg; assay type: functional; procedure, shortened: as §2
Mus musculus [55] = experiment: Number of Plasmodium berghei infected mice died on day 23 at 160 mg/kg; assay type: functional; procedure, shortened: as §2
Mus musculus [56] = experiment: Number of Plasmodium berghei infected mice died on day 14 at 40 mg/kg; assay type: functional; procedure, shortened: as §2
Mus musculus [57] = experiment: Number of Plasmodium berghei infected mice died at 640 mg/kg; Toxic; assay type: functional; procedure, shortened: as §2

Structure (SMILES) | Number (Mus musculus [1]) | IC50 (Plasmodium falciparum [3]) | IC50 (Plasmodium falciparum [4]) | Number (Mus musculus [6]) | IC50 (Plasmodium falciparum [9]) | Number (Mus musculus [10]) | IC50 (Plasmodium falciparum [11]) | Number (Mus musculus [13]) | Number (Mus musculus [14]) | Number (Mus musculus [15]) | Number (Mus musculus [17]) | Number (Mus musculus [21]) | Number (Mus musculus [24]) | also measured
Clc1ccc2c(NCCOCCOCCNc3ccnc4cc(Cl)ccc34)ccnc2c1 | 2 | 2.5 nM | 15 µM | 2 | 9.9 nM | – | – | – | – | – | – | – | – | Number (Mus musculus [2]): 1; Number (Mus musculus [5]): 3; Number (Mus musculus [7]): 1; Number (Mus musculus [8]): 1
Clc1ccc2c(NCCOCCNc3ccnc4cc(Cl)ccc34)ccnc2c1 | – | 16 nM | – | – | 89 nM | 1 | 20 µM | 2 | 3 | 1 | 1 | 1 | – | Number (Mus musculus [12]): 1; Number (Mus musculus [16]): 1; Number (Mus musculus [18]): 1; Number (Mus musculus [19]): 2; Number (Mus musculus [20]): 1
CN(CCCNc1ccnc2cc(Cl)ccc12)CCCNc1ccnc2cc(Cl)ccc12 | – | 5.9 nM | – | 2 | 2.8 nM | – | 8 µM | 1 | 2 | 1 | 2 | – | 3 | Number (Mus musculus [22]): 1; Number (Mus musculus [23]): 1; Number (Mus musculus [25]): 1; Number (Mus musculus [26]): 1
Clc1ccc2c(N3CCN(CN4CCN(c5ccnc6cc(Cl)ccc56)CC4)CC3)ccnc2c1 | 4 | > 1000 nM | > 2500 µM | – | > 1000 nM | 1 | – | – | – | – | – | – | – | Number (Mus musculus [27]): 3; Number (Mus musculus [19]): 3; Number (Mus musculus [28]): 1; Number (Mus musculus [29]): 1
Clc1ccc2c(NCCCCCCNCCCCCCNc3ccnc4cc(Cl)ccc34)ccnc2c1 | 1 | 11 nM | 7 µM | – | 5.4 nM | – | – | – | – | – | – | – | – | Number (Mus musculus [30]): 5; Number (Mus musculus [31]): 3; Number (Mus musculus [28]): 4; Number (Mus musculus [32]): 2
Clc1ccc2c(NCCCOCCOCCOCCCNc3ccnc4cc(Cl)ccc34)ccnc2c1 | – | 24 nM | 20 µM | 3 | 48 nM | – | – | – | 1 | 1 | – | – | 1 | Number (Mus musculus [22]): 1; Number (Mus musculus [33]): 2; Number (Mus musculus [34]): 3; Number (Mus musculus [35]): 1; Number (Mus musculus [36]): 2
Clc1ccc2c(NCCCNCCNc3ccnc4cc(Cl)ccc34)ccnc2c1 | – | 26 nM | – | – | 7 nM | – | 16 µM | – | – | – | – | 1 | – | Number (Mus musculus [37]): 5; Number (Mus musculus [38]): 4; Number (Mus musculus [39]): 5
Clc1ccc2c(NCCN3CCN(c4ccnc5cc(Cl)ccc45)CC3)ccnc2c1 | – | 1.2 nM | – | 1 | 9 nM | – | 5 µM | – | 1 | – | – | – | 3 | Number (Mus musculus [40]): 1; Number (Mus musculus [41]): 1; Number (Mus musculus [42]): 1; Number (Mus musculus [33]): 1; Number (Mus musculus [2]): 2; Number (Mus musculus [43]): 1; Number (Mus musculus [44]): 1; Number (Mus musculus [45]): 1; Number (Mus musculus [46]): 1; Number (Mus musculus [26]): 1
Clc1ccc2c(NCCCOCCCCOCCCNc3ccnc4cc(Cl)ccc34)ccnc2c1 | – | 22 nM | – | 2 | 21 nM | 2 | 19 µM | 2 | 1 | – | – | 1 | – | Number (Mus musculus [47]): 1; Number (Mus musculus [48]): 3; Number (Mus musculus [12]): 1; Number (Mus musculus [49]): 1; Number (Mus musculus [36]): 1
CCN(CC)CCCC(C)Nc1ccnc2cc(Cl)ccc12 (stereo not drawn) [CHLOROQUINE] | – | – | – | – | – | – | – | – | – | – | 1 | – | – | Number (Mus musculus [50]): 1; Number (Mus musculus [40]): 1; Number (Mus musculus [51]): 1; Number (Mus musculus [52]): 1; Number (Mus musculus [53]): 1; Number (Mus musculus [44]): 1; Number (Mus musculus [54]): 1; Number (Mus musculus [55]): 1; Number (Mus musculus [29]): 1; Number (Mus musculus [56]): 2; Number (Mus musculus [57]): 3

Source: ChEMBL document CHEMBL1131162, “Bisquinolines. 2. Antimalarial N,N-bis(7-chloroquinolin-4-yl)heteroalkanediamines” (J Med Chem, 1998)
